Experimental data published in ChEMBL document CHEMBL1138107, “Novel non-nucleobase inhibitors of Staphylococcus aureus DNA polymerase IIIC” (Bioorg Med Chem Lett, 2006).
Converted amounts (≈) assume the structure as drawn. The source made the active and inactive calls. The rule behind the calls is not given here.

Key:
[1] = molecular target: T1, DNA polymerase III PolC-type (Staphylococcus aureus, UniProt P0C1P9); test: Inhibition of DNA polymerase3C from Staphylococcus aureus
T1 sequence (P0C1P9 whole entry): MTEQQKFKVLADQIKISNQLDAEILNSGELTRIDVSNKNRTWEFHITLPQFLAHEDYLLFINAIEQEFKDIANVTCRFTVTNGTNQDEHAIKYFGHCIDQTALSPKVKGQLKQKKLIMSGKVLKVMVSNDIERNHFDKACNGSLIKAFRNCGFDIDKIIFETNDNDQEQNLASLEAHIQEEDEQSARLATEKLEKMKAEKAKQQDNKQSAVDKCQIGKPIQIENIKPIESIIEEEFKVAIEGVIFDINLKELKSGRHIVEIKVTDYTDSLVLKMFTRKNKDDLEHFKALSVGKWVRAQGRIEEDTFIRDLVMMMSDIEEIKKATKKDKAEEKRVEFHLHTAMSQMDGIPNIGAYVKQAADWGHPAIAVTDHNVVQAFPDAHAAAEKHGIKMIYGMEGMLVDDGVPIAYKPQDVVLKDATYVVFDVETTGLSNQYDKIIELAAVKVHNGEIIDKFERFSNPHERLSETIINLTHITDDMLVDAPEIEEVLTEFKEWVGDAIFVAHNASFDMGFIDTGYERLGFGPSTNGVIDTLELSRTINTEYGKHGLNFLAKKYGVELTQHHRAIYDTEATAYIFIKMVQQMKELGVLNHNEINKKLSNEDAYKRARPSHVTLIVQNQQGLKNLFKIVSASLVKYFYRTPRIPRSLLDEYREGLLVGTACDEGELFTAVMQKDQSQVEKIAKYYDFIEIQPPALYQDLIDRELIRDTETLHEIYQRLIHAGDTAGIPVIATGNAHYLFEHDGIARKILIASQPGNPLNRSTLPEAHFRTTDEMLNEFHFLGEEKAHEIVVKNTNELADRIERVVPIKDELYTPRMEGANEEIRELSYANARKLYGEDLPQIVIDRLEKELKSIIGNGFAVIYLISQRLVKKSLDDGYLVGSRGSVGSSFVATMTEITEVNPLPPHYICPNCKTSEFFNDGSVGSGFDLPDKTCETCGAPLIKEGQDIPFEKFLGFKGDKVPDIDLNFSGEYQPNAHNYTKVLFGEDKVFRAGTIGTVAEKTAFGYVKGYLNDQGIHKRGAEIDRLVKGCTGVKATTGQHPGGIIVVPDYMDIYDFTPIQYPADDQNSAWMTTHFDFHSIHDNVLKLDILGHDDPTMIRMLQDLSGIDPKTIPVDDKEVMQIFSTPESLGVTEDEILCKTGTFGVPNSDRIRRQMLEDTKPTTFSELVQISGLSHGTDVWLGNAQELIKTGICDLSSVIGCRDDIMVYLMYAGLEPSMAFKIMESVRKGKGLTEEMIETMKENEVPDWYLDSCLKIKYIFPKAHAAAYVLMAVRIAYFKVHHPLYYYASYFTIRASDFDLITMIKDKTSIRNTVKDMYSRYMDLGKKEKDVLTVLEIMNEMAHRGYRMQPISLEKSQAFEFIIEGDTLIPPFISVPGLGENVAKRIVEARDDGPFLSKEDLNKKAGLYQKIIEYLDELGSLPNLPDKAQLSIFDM
Summary of the method: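 Purified PolC (125 ng) started the reaction with a double-stranded oligonucleotide substrate, dATP, dCTP, low dGTP and [³H]dTTP (1 Ci/mmol) in Tris-HCl pH 7.5 buffer with glycerol, EDTA, DTT, IgG and 8 mM MgCl₂. Incubation was 30 min at 37 °C, stopped with 20 mM EDTA, then spotted on DE81 filters, washed and counted by scintillation. IC50 came from a 12-point, roughly 2-fold serial dilution, run in triplicate.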

[2] = molecular target: T2, DNA polymerase III PolC-type (Staphylococcus aureus) (UniProt P0C1P9); test: Inhibition of DNA polymerase3C from Staphylococcus aureus at 100 uM
T2 sequence (whole entry): T1 sequence (P0C1P9 whole entry)
Summary of the method: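 PolC oligonucleotide-primed incorporation of [³H]dTTP was run with 125 ng purified enzyme for 30 min at 37 °C. It was quenched with EDTA, filter-bound on DE81 and counted by liquid scintillation. Compounds were screened in triplicate at 10, 50 and 100.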

HeLa = test: Cytotoxicity against HeLa cell line by MTS assay; assay type: functional, cell-based; details: Homo sapiens
Summary of the method: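 HeLa cells (2 × 10⁴/well) in DMEM with 1% bovine growth serum were exposed to compound at 100, 50, 25 and 12.5 for 18 h at 37 °C under 5% CO₂. Viability was read as MTS reduction to formazan, by absorbance at 490 nm.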

Staphylococcus aureus [3] = test: Antimicrobial activity against Staphylococcus aureus (RN4220); assay type: functional
Staphylococcus aureus [4] = test: Antimicrobial activity against Staphylococcus aureus (RN4220) in presence of 50% of human serum; assay type: functional
Hepatocyte = test: Cytotoxicity against human hepatocytes by measure of ATP production at 100 uM; assay type: functional, cell-based
Summary of the method: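 Cryopreserved primary human hepatocytes (1 × 10⁴/well) in Krebs–Henseleit buffer were incubated with compound at 100, 50, 25 and 12.5 for 2 h at 37 °C under 5% CO₂. ATP content was then measured by luminescence after adding luciferin and luciferase.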

Staphylococcus aureus [5] = test: Inhibition of DNA replication utilizing Staphylococcus aureus replication proteins in presence of reduced dATP concentrations; assay type: functional, organism-based
Summary of the method: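 The replication assay used a singly primed circular ssM13 template copied by S. aureus PolC, with β clamp, δδ′/τ clamp loader and SSB. [³H]dTTP incorporation was measured in streptavidin-coated scintillation plates, with the dATP concentration reduced to sensitize the assay to dATP analogs.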

| Compound | IC50 [1] [µM] | inhibition [2] [%] | Activity (HeLa) | MIC (Staphylococcus aureus [3]; read-out: MIC) [µg/mL] | MIC (Staphylococcus aureus [4]) [µg/mL] | Activity (Hepatocyte) | IC50 (Staphylococcus aureus [5]) [µM] | MIC (Staphylococcus aureus [3]) [µg/mL] |
| --- | --- | --- | --- | --- | --- | --- | --- | --- |
| C=CCc1c(N)nc(Nc2ccc(C)c(CC)c2)[nH]c1=O | 164 | – | – | – | – | – | – | – |
| C=CCc1c(O)nc(Nc2ccc3c(c2)CCC3)[nH]c1=O | 31 | – | – | – | – | – | – | – |
| C=CCCc1c(O)nc(Nc2ccc3c(c2)CCC3)nc1O | 17.9 | 87 | Not toxic | 8 (≈ 26.9 µM) | – | – | – | – |
| Oc1nc(Nc2ccc3c(c2)CCC3)nc(Cl)c1CCCc1ccccc1 | – | 46 | Not toxic | 16 (≈ 42.1 µM) | > 128 | – | – | – |
| Oc1nc(Nc2ccc3c(c2)CCC3)nc(O)c1CCc1ccccc1 | 18 | 68 | Not toxic | 8 (≈ 23 µM) | – | – | – | – |
| C=CCc1c(O)nc(Nc2ccc3c(c2)CCC3)nc1OC | – | 33 | Not toxic | 128 (≈ 430 µM) | > 128 | – | – | – |
| NCCCc1c(O)nc(Nc2ccc3c(c2)CCC3)nc1O | – | 40 | Not toxic | > 128 | – | – | – | – |
| O=c1[nH]c(Nc2ccc3c(c2)CCC3)nc(O)c1CCCOc1ccc([N+](=O)[O-])cc1 | 2.6 | – | – | – | – | – | – | – |
| C=CCCCCc1c(O)nc(Nc2ccc3c(c2)CCC3)nc1O | – | 81 | Not toxic | 16 (≈ 49.2 µM) | – | – | – | – |
| Oc1nc(Nc2ccc3c(c2)CCC3)nc(O)c1CCCN1CCCCC1 | – | 69 | Not toxic | 128 (≈ 347 µM) | – | – | – | – |
| N#Cc1ccc(OCCCc2c(O)nc(Nc3ccc4c(c3)CCC4)nc2O)cc1 | – | 91 | Not toxic | 8 (≈ 19.9 µM) | – | – | – | – |
| COc1ccc(OCCCc2c(O)nc(Nc3ccc4c(c3)CCC4)[nH]c2=O)cc1 | 11.6 | – | – | – | – | – | – | – |
| CCc1cc(Nc2nc(O)c(Cc3ccccc3)c(O)n2)ccc1C | 4 | 94 | Not toxic | 8 (≈ 23.9 µM) | – | inactive | – | – |
| CCc1cc(Nc2nc(N)c(CCCc3ccccc3)c(O)n2)ccc1C | – | 12 | Not toxic | > 128 | > 128 | – | 7.9 | – |
| Nc1cc(O)nc(Nc2ccc3c(c2)CCC3)n1 | – | 5 | Not toxic | > 128 | > 128 | – | – | – |
| C=CCc1c(N)nc(Nc2ccc(C)c(CC)c2)nc1O | – | 32 | Not toxic | 8 (≈ 28.1 µM) | 32 | – | 7.7 | – |
| C=CCc1c(O)nc(Nc2ccc(C)c(CC)c2)[nH]c1=O | 7.7 | – | – | – | – | – | – | – |
| COC(=O)c1ccc(OCCCc2c(O)nc(Nc3ccc4c(c3)CCC4)nc2O)cc1 | – | 74 | Not toxic | 64 (≈ 147 µM) | – | – | – | – |
| Nc1nc(Nc2ccc3c(c2)CCC3)nc(O)c1Cc1ccccc1 | – | 17 | Not toxic | > 128 | > 128 | – | > 100 | – |
| CCc1cc(Nc2nc(O)c(CCCc3ccc(C#N)cc3OC)c(O)n2)ccc1C | – | 81 | Not toxic | 16 (≈ 38.2 µM) | – | – | – | – |
| COc1cc(C#N)ccc1OCCCc1c(O)nc(Nc2ccc3c(c2)CCC3)nc1O | 3 | 95 | Not toxic | 16 (≈ 37 µM) | – | inactive | – | – |
| Oc1nc(Nc2ccc3c(c2)CCC3)nc(O)c1CCCCc1ccccc1 | – | 35 | Not toxic | > 128 | – | – | – | – |

| Compound | IC50 [1] [µM] | inhibition [2] [%] | Activity (HeLa) | MIC (Staphylococcus aureus [3]; read-out: MIC) [µg/mL] | MIC (Staphylococcus aureus [4]) [µg/mL] | Activity (Hepatocyte) | IC50 (Staphylococcus aureus [5]) [µM] | MIC (Staphylococcus aureus [3]) [µg/mL] |
| --- | --- | --- | --- | --- | --- | --- | --- | --- |
| N#Cc1ccc(OCCCc2c(O)nc(Nc3ccc4c(c3)CCC4)[nH]c2=O)cc1 | 5.6 | – | – | – | – | – | – | – |
| Oc1nc(Nc2ccc3c(c2)CCC3)nc(O)c1CCOc1ccccc1 | – | 74 | Not toxic | 16 (≈ 44 µM) | – | – | – | – |
| C=CCc1c(O)nc(Nc2ccc3c(c2)CCC3)nc1O | – | 65 | Not toxic | 16 (≈ 56.5 µM) | > 128 | inactive | – | – |
| C=CCCCc1c(O)nc(Nc2ccc3c(c2)CCC3)nc1O | – | 89 | Not toxic | 16 (≈ 51.4 µM) | – | – | – | – |
| OCCCc1c(O)nc(Nc2ccc3c(c2)CCC3)nc1O | – | 74 | Not toxic | 128 (≈ 425 µM) | – | – | – | – |
| Nc1nc(Nc2ccc3c(c2)CCC3)nc(O)c1CCCc1ccccc1 | – | -0 | Not toxic | > 128 | > 128 | – | > 100 | – |
| Oc1nc(Nc2ccc3c(c2)CCC3)nc(O)c1CCCCOc1ccccc1 | 14 | 67 | Not toxic | 8 (≈ 20.4 µM) | – | – | – | – |
| Nc1ccc(OCCCc2c(O)nc(Nc3ccc4c(c3)CCC4)nc2O)cc1 | – | 83 | Not toxic | > 64 | – | – | – | – |
| COc1ccc(OCCCc2c(O)nc(Nc3ccc4c(c3)CCC4)nc2O)cc1 | – | 81 | Not toxic | 16 (≈ 39.3 µM) | – | – | – | – |
| COc1cc(OCCCc2c(O)nc(Nc3ccc4c(c3)CCC4)nc2O)ccc1[N+](=O)[O-] | – | 72 | Not toxic | 8 (≈ 17.7 µM) | – | – | – | – |
| C=CCc1c(Cl)nc(Nc2ccc3c(c2)CCC3)[nH]c1=O | 2.3 | – | – | – | – | – | – | – |
| Oc1nc(Nc2ccc3c(c2)CCC3)nc(O)c1Cc1ccccc1 | 37 | 90 | Not toxic | 8 (≈ 24 µM) | – | – | – | – |
| O=C(O)c1ccc(OCCCc2c(O)nc(Nc3ccc4c(c3)CCC4)nc2O)cc1 | – | 90 | Not toxic | > 128 | – | – | – | – |
| O=c1[nH]c(Nc2ccc3c(c2)CCC3)nc(O)c1CCCc1ccccc1 | 3 | – | – | – | – | – | – | – |
| C=CCc1c(O)nc(Nc2ccc3c(c2)CCC3)nc1Cl | – | 53 | Not toxic | 1 (≈ 3.31 µM) | > 128 | – | – | – |
| CCc1cc(Nc2nc(N)cc(O)n2)ccc1C | 104 | 36 | Not toxic | – | 32 | – | 28 | 16 (≈ 65.5 µM) |
| CCCc1cnc(Nc2ccc3c(c2)CCC3)nc1O | – | 7 | Not toxic | > 128 | > 128 | – | – | – |
| Nc1ccc(OCCCc2c(O)nc(Nc3ccc4c(c3)CCC4)[nH]c2=O)cc1 | 9 | – | – | – | – | – | – | – |
| O=[N+]([O-])c1ccc(OCCCc2c(O)nc(Nc3ccc4c(c3)CCC4)nc2O)cc1 | – | 70 | Not toxic | 4 (≈ 9.47 µM) | – | – | – | – |
| O=[N+]([O-])c1ccc(OCCCc2c(O)nc(Nc3ccc4c(c3)CCC4)nc2O)nc1 | 5.1 | 85 | Not toxic | 64 (≈ 151 µM) | – | – | – | – |
| CCc1cc(Nc2nc(N)c(Cc3ccccc3)c(O)n2)ccc1C | – | 3 | Not toxic | > 128 | > 128 | – | 9.7 | – |
